From ChEMBL document CHEMBL5360579, “Exploring the anticancer activity and the mechanism of action of pyrrolomycins F obtained by microwave-assisted total synthesis” (Eur J Med Chem, 2023)
Active and inactive are the calls of the source. The calls are words filed in the database; no cut-off is given here.

How the values were obtained:
[1] = Selectivity index, ratio of IC50 for hTERT-RPE1 cells to IC50 for human MCF7 cells; assay type: toxicity; conditions: hTERT-RPE1 cells versus MCF7 cells, read-out: Ratio IC50
Method in brief: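 Ratio of the hTERT-RPE-1 MTT IC50 to the IC50 in HCT116 or MCF-7. Each IC50 comes from a 48 h MTT assay (0.078–80 µM, sigmoidal fit), three experiments in triplicate.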

[2] = system: HCT-116; assay: Induction of morphological changes in human HCT-116 cells assessed as appearance of elongated fusiform-shaped cells at 0.5 uM incubated for 48 hrs by scanning electron microscopic analysis; assay type: functional, cell-based
Method in brief: (§1)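 HCT116 on coverslips, treated 48 h at 0.5 µM. Coverslips rinsed in PBS pH 7.4, fixed in 4% glutaraldehyde for 30 min at 4 °C, then imaged by scanning electron microscopy at 5000X and 20000X.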

[3] = system: MCF7; assay: Induction of morphological changes in human MCF7 cells assessed as appearance of flattened cells at 1 uM incubated for 48 hrs by inverted phase-contrast microscopic analysis; assay type: functional, cell-based
[4] = system: HCT-116; assay: Induction of intracellular ROS generation in human HCT-116 cells at IC50 by DCFH-DA staining based analysis; assay type: functional, cell-based; conditions: time 24-48 hrs, TDE = time-dependent effect
Method in brief: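 HCT116 plated at 5×10^3 cells/well, grown overnight, then exposed 24 h or 48 h at the IC50 concentration. Loaded with 10 µM DCFH-DA for 30 min at 37 °C, medium swapped for PBS. Fluorescence read at ex 488/em 525 nm, normalized to cell number from a parallel MTT assay and to untreated cells. Triplicate, mean ±SD, Student's t-test.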

[5] = system: HCT-116; assay: Induction of cell death in human HCT-116 cells assessed as loss of membrane integrity at 0.5 uM incubated for 48 hrs by acridine orange and ethidium bromide staining based fluorescence microscopic analysis; assay type: functional
Method in brief: (§2)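 HCT116 on coverslips (5×10^4 cells/well), 24 h attachment, then exposed 48 h to 0.5 µM. PBS-washed and stained a few minutes with a 1:1 mix of acridine orange (100 µg/mL) and ethidium bromide (100 µg/mL). Viewed at once by fluorescence microscopy at 640X, scoring green vs orange nuclei and punctate cytoplasmic staining.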

[6] = system: HCT-116; assay: Cytotoxicity against human HCT-116 cells assessed as reduction in colony formation treated for 48 hrs and measured after 10 days post last treatment by crystal violet staining based analysis; assay type: functional, cell-based; conditions: dose 0.1-5 µM, time 9.0 day, in the assay text read “7 days” for “10 days”
Method in brief: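 HCT116 seeded at 5×10^4 cells/well. After 24 h, treated 48 h at 0.1–0.5 and 5 µM, then grown a further 7 days. Fixed and stained 30 min with 6.0% glutaraldehyde plus 0.5% crystal violet, then washed. Dye taken up in 5% acetic acid and read at 592 nm.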

[7] = system: HCT-116; assay: Induction of apoptosis in human HCT-116 cells assessed as chromatin condensation at 0.5 uM incubated for 48 hrs by Hoechst 33342 staining based analysis; assay type: functional, cell-based
Method in brief: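 HCT116 on coverslips at 5×10^4 cells/well, treated 48 h at 0.5 µM after 24 h attachment. PBS-washed, stained 10 min with Hoechst 33342 (final 1 µg/ml). Nuclei inspected at once by fluorescence microscopy at 640X for chromatin condensation and nuclear fragmentation.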

[8] = system: HCT-116; assay: Induction of cell death in human HCT-116 cells assessed as chromatin condensation at 0.5 uM incubated for 48 hrs by acridine orange and ethidium bromide staining based fluorescence microscopic analysis; assay type: functional; method in brief: as §2
[9] = system: HCT-116; assay: Induction of morphological changes in human HCT-116 cells assessed as massive vacuolization at 0.5 uM incubated for 48 hrs by scanning electron microscopic analysis; assay type: functional, cell-based; method in brief: as §1
[10] = system: HCT-116; assay: Induction of cell death in human HCT-116 cells assessed as increase in orange fluorescence at 0.5 uM incubated for 48 hrs by acridine orange and ethidium bromide staining based fluorescence microscopic analysis; assay type: functional; method in brief: as §2
[11] = system: HCT-116; assay: Induction of morphological changes in human HCT-116 cells assessed as neuronal sprouting at 0.5 uM incubated for 48 hrs by scanning electron microscopic analysis; assay type: functional, cell-based; method in brief: as §1
[12] = system: HCT-116; assay: Induction of morphological changes in human HCT-116 cells assessed as appearance of filamentous protrusions at 0.5 uM incubated for 48 hrs by inverted phase-contrast microscopic analysis; assay type: functional, cell-based
[13] = system: HCT-116; assay: Induction of intracellular ROS generation in human HCT-116 cells at IC50 measured after 48 hrs by DCFH-DA staining based fluorescence microscopic analysis; assay type: functional, cell-based
Method in brief: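 HCT116 on coverslips at 5×10^4 cells/well, treated 48 h at the IC50 concentration. Loaded with 10 µM DCFH-DA for 30 min at 37 °C, then imaged by fluorescence microscopy at 640X.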

[14] = system: HCT-116; assay: Induction of cell death in human HCT-116 cells assessed as membrane blebbing at 0.5 uM incubated for 48 hrs by acridine orange and ethidium bromide staining based fluorescence microscopic analysis; assay type: functional; method in brief: as §2
[15] = system: HCT-116; assay: Induction of morphological changes in human HCT-116 cells assessed as alteration in intercellular adhesion at 0.5 uM incubated for 48 hrs by scanning electron microscopic analysis; assay type: functional, cell-based; method in brief: as §1
[16] = system: HCT-116; assay: Induction of morphological changes in human HCT-116 cells assessed as intensive membrane ruffling and blebbing at 0.5 uM incubated for 48 hrs by scanning electron microscopic analysis; assay type: functional, cell-based; method in brief: as §1
[17] = system: HCT-116; assay: Induction of morphological changes in human HCT-116 cells assessed as appearance of actin rich long elongations at 0.5 uM incubated for 48 hrs by rhodamine-phalloidin staining based fluorescence microscopic analysis; assay type: functional, cell-based
Method in brief: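 HCT116 on coverslips, treated 48 h at 0.5 µM. Fixed in cold methanol 15 min, permeabilized 15 min in 0.1% Triton X-100/PBS. Stained with 0.165 µM rhodamine-phalloidin for 40 min in the dark at room temperature. Imaged at 640X.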

[18] = system: MCF7; assay: Induction of morphological changes in human MCF7 cells assessed as appearance of filamentous protrusions at 1 uM incubated for 48 hrs by inverted phase-contrast microscopic analysis; assay type: functional, cell-based
[19] = system: HCT-116; assay: Induction of morphological changes in human HCT-116 cells assessed as appearance of flattened cells at 0.5 uM incubated for 48 hrs by scanning electron microscopic analysis; assay type: functional, cell-based; method in brief: as §1
[20] = system: HCT-116; assay: Induction of morphological changes in human HCT-116 cells assessed as appearance of flattened cells at 0.5 uM incubated for 48 hrs by inverted phase-contrast microscopic analysis; assay type: functional, cell-based
[21] = system: HCT-116; assay: Induction of morphological changes in human HCT-116 cells assessed as tunneling nanotubes formation at 0.5 uM incubated for 48 hrs by scanning electron microscopic analysis; assay type: functional, cell-based; method in brief: as §1
[22] = Cytotoxicity against hTERT-RPE1 cells assessed as inhibition of cell proliferation incubated for 48 hrs by MTT assay; assay type: toxicity, cell-based, TERT-RPE1; conditions: human
Method in brief: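 Cells kept in DMEM with 10% heat-inactivated FBS, penicillin/streptomycin, 37 °C, 5% CO2. Plated at 5×10^3 cells/well and left 24 h, then exposed 48 h to 80, 20, 5, 1.25, 0.31 and 0.078 µM (diluted from 5 mM DMSO stocks). MTT added for 2 h at 37 °C, formazan dissolved in DMSO, A570 read. Blank subtracted, viability taken relative to untreated cells. IC50 from a sigmoidal fit of % inhibition vs log concentration. Three experiments, each in triplicate.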

[23] = system: HCT-116; assay: Induction of cell death in human HCT-116 cells assessed as appearance of neutral pH vacuoles originated from engulfment of extracellular fluid at 0.5 uM incubated for 48 hrs by acridine orange and ethidium bromide staining based fluorescence microscopic analysis; assay type: functional; method in brief: as §2

Compound	Activity [2]	Activity [3]	Activity [4]	Activity [5]	Activity [7]	Activity [8]	Activity [9]	Activity [10]	Activity [11]	Activity [12]	Activity [13]	Activity [14]	Activity [15]	Activity [16]	Activity [17]	Activity [18]	Activity [19]	Activity [20]	Activity [21]	IC50 at 48 h [22]	other results
O=C(c1cc(Br)ccc1O)c1[nH]c(Cl)c(Br)c1Br	Active	Active	Tde	Active	inactive	inactive	Active	Active	Active	Active	Active	Active	Active	Active	Active	Active	Active	Active	Active	61.5 µM	selectivity ratio [1]: ~100; Activity [6]: Dose-Dependent Effect; Activity [23]: Active
O=C(c1cc(Br)ccc1O)c1[nH]c(Br)c(Cl)c1Br	Active	Active	Tde	Active	inactive	inactive	Active	Active	Active	Active	Active	Active	Active	Active	Active	Active	Active	Active	Active	86.6 µM	selectivity ratio [1]: ~100; Activity [6]: Dose-Dependent Effect; Activity [23]: Active
O=C(c1cc(Br)cc(Br)c1O)c1[nH]c(Br)c(Br)c1Br	Active	Active	Tde	Active	inactive	inactive	Active	Active	Active	Active	Active	Active	Active	Active	Active	Active	Active	Active	Active	57.7 µM	Activity [23]: Active
O=C(c1cc(Br)ccc1O)c1[nH]c(Br)c(Br)c1Br	Active	Active	Tde	Active	inactive	inactive	Active	Active	Active	Active	Active	Active	Active	Active	Active	Active	Active	Active	Active	62.8 µM	selectivity ratio [1]: ~100; Activity [6]: Dose-Dependent Effect; Activity [23]: Active
O=C(c1cc(Br)ccc1O)c1[nH]c(Cl)c(Cl)c1Br	Active	Active	Tde	Active	inactive	inactive	Active	Active	Active	Active	Active	Active	Active	Active	Active	Active	Active	Active	Active	175 µM	selectivity ratio [1]: ~100; Activity [6]: Dose-Dependent Effect; Activity [23]: Active
